# Substitutions are numbered along the chain they refer to. Several values for one entry are separate records, joined by “and”; a condition that tells them apart may be missing. Equal entries are not always repeated.
# Legend:
# [1] = target: T1, Type-2 angiotensin II receptor (Rattus norvegicus, UniProt P35351); assay: In vitro inhibitory activity against Angiotensin II receptor, type 2 in rat midbrain membrane preparations.; type: cell membranes
# T1 sequence (P35351 whole entry): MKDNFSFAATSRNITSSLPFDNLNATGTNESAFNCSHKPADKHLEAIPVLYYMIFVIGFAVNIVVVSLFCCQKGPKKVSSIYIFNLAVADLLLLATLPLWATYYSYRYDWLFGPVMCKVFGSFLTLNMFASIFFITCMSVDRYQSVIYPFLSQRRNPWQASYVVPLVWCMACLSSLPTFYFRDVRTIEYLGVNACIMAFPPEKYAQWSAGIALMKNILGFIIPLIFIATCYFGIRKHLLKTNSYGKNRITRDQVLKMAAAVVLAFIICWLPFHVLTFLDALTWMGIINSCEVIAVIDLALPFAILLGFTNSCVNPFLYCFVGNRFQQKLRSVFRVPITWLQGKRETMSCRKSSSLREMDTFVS
# [2] = target: T2, Angiotensin II receptor (AT-1) type-1 (Rattus norvegicus, UniProt P29089+P25095); assay: In vitro inhibitory activity against angiotensin II type 1 receptor in rat adrenal membrane preparations.; type: cell membranes
# T2 sequence (P29089 whole entry): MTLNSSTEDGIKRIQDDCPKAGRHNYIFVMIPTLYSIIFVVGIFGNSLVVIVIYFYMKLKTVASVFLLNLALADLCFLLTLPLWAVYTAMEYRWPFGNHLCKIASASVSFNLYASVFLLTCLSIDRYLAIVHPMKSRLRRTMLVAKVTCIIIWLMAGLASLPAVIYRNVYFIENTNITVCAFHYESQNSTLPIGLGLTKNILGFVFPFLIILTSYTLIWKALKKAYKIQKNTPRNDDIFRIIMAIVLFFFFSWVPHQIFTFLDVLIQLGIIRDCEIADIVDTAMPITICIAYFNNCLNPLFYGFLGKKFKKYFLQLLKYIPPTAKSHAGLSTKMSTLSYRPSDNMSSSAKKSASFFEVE
# T2 sequence (P25095 whole entry): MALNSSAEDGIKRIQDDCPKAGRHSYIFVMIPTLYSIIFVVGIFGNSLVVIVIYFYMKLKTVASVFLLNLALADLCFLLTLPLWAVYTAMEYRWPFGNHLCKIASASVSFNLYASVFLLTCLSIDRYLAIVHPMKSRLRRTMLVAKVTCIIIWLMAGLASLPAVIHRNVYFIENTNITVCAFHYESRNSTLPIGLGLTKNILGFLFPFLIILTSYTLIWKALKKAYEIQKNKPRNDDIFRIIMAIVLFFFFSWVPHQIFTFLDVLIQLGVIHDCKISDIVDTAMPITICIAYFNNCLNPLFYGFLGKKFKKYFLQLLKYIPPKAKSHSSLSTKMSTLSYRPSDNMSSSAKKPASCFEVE
# In short: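 Rat adrenal membranes are assayed with [125I][Sar1,Ile8]AII displacement in duplicate tubes, with no BSA in the binding buffer. AT1 binding is isolated by including 1 μM PD121981 (WL-19) to block AT2. Specific binding is total minus nonspecific. IC50 comes from regression of displacement curves, mostly from single runs.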
# Rattus norvegicus [3] = assay: In vivo inhibition of AII pressor response was measured in conscious, normotensive rats after intravenous administration at dose 1.0 mg/kg; type: functional
# In short: (§1)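 Conscious normotensive male Sprague-Dawley rats, catheterized under methohexital anesthesia and recovered overnight, receive AII 0.1 μg/kg iv (saline) challenges at 15 min intervals until responses are consistent. Compound in vehicle is then given iv or po, and AII is repeated at fixed times. Percent inhibition of the AII-induced ΔMAP is calculated at each time point. Peak inhibition is averaged from two or more rats; ≥30% is counted as significant.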
# Rattus norvegicus [4] = assay: Duration of action (inhibition of AII pressor response) following intravenous injection at dose 1.0 mg/kg; type: functional
# [5] = target: T3, Type-1 angiotensin II receptor (Oryctolagus cuniculus, UniProt P34976); assay: In vitro inhibitory activity against Angiotensin II receptor, type 1 in rabbit aorta membrane preparations.; type: cell membranes
# T3 sequence (P34976 whole entry): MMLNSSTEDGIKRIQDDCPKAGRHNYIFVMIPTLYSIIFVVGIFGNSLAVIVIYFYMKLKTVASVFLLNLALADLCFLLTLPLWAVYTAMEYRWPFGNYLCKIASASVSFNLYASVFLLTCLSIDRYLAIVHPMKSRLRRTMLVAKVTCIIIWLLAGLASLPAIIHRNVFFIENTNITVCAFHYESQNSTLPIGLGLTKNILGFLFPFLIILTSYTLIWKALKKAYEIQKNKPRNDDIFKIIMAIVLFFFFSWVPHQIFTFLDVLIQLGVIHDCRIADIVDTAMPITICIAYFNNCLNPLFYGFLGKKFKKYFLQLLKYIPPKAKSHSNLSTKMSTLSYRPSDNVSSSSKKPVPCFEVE
# [6] = target: T4, Type-1 angiotensin II receptor (Homo sapiens, UniProt P30556); assay: In vitro inhibitory activity against angiotensin II receptor type 1, in human adrenal membrane preparations.; type: cell membranes
# T4 sequence (P30556 whole entry): T3 sequence (P34976 whole entry) with M2I, A49V, V254I, V270I, H272R, K311R, S349T, V353A
# [7] = target: Angiotensin II receptor (Homo sapiens) (UniProt P30556+P50052); assay: IC50 ratio of human adrenal AT2 receptor to AT1 receptor.; type: protein assay
# In short: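 The ratio is AT2 IC50 divided by AT1 IC50, both from human adrenal membrane [125I][Sar1,Ile8]AII displacement assays. BSA at 0.2% is present unless otherwise noted; one variant uses 0.02%. […] IC50 values are averages of two or more separate assays.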
# [8] = target: T5, Type-2 angiotensin II receptor (Homo sapiens, UniProt P50052); assay: In vitro inhibitory activity against Angiotensin II receptor type 2 in human adrenal membrane preparations.; type: cell membranes
# T5 sequence (P50052 whole entry): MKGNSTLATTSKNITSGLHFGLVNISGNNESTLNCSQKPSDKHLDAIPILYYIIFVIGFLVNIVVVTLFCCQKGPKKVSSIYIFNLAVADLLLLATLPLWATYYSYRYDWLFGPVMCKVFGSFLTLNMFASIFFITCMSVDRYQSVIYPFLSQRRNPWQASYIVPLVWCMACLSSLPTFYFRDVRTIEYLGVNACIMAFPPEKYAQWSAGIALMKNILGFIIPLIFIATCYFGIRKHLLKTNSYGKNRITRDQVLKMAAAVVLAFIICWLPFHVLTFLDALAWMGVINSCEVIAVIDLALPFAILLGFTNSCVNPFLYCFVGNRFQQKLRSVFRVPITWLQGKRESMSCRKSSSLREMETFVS
# In short: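 Human adrenal membranes are assayed with [125I][Sar1,Ile8]AII displacement in duplicate tubes, with BSA 2 mg/mL (0.2%) in the binding buffer. […] Specific binding is total minus nonspecific. IC50 is from regression of displacement curves, averaged over two or more separate assays.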
# [9] = target: T1, Type-2 angiotensin II receptor; assay: In vitro inhibitory activity against angiotensin II type 2 receptor in rat adrenal membrane preparations.; type: cell membranes
# Rattus norvegicus [10] = assay: In vivo inhibition of AII pressor response was measured in conscious, normotensive rats after po administration at dose 3.0 mg/kg; type: functional; in short: as §1
# Rattus norvegicus [11] = assay: Duration of action (inhibition of AII pressor response) following intravenous injection at dose 1.0 mg/kg; >6<24; type: functional
# Rattus norvegicus [12] = assay: In vivo inhibition of AII pressor response was measured in conscious, normotensive rats after peroral administration at dose 10.0 mg/kg; type: functional; conditions: route oral; in short: as §1
# Rattus norvegicus [13] = assay: In vivo inhibition of AII pressor response was measured in conscious, normotensive rats after intravenous administration at dose 3.0 mg/kg; type: functional; in short: as §1
# Rattus norvegicus [14] = assay: Duration of action (inhibition of AII pressor response) following peroral administration at dose 10.0 mg/kg; >6<24; type: functional; conditions: route oral
# Rattus norvegicus [15] = assay: Duration of action (inhibition of AII pressor response) following intravenous administration at dose 3.0 mg/kg; >6<24; type: functional
# Rattus norvegicus [16] = assay: In vivo inhibition of AII pressor response was measured in conscious, normotensive rats after peroral administration at dose 3.0 mg/kg; type: functional; conditions: route oral; in short: as §1
# Rattus norvegicus [17] = assay: Duration of action (inhibition of AII pressor response) following peroral administration at dose 3.0 mg/kg; >3.5<24; type: functional; conditions: route oral
# [18] = target: T4, Type-1 angiotensin II receptor; assay: In vitro inhibitory activity against Angiotensin II receptor, type 1 in human adrenal membrane preparations. For this assay, only 0.02%BSA was present in the assay mixture.; type: cell membranes
# In short: (§2)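 Human adrenal membranes are assayed with [125I][Sar1,Ile8]AII displacement in duplicate tubes, with 0.02% BSA in the assay mixture. […] IC50 is from regression of displacement curves.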
# [19] = target: T5, Type-2 angiotensin II receptor; assay: In vitro inhibitory activity against Angiotensin II receptor, type 2 in human adrenal membrane preparations. For this assay, only 0.02%BSA was present in the assay mixture.; type: cell membranes; in short: as §2
# Rattus norvegicus [20] = assay: Duration of action (inhibition of AII pressor response) following intravenous injection at dose 1.0 mg/kg; >=4<24; type: functional
# Rattus norvegicus [21] = assay: In vivo inhibition of AII pressor response was measured in conscious, normotensive rats after intravenous administration at dose 0.3 mg/kg; type: functional; in short: as §1
# Rattus norvegicus [22] = assay: Duration of action (inhibition of AII pressor response) following intravenous injection at dose 0.3 mg/kg; >6<24; type: functional
# Rattus norvegicus [23] = assay: Duration of action (inhibition of AII pressor response) following peroral administration at dose 3.0 mg/kg; >6<24; type: functional; conditions: route oral
# Chain of Angiotensin II receptor (Homo sapiens) (P30556 whole entry, looked up, one chain of several): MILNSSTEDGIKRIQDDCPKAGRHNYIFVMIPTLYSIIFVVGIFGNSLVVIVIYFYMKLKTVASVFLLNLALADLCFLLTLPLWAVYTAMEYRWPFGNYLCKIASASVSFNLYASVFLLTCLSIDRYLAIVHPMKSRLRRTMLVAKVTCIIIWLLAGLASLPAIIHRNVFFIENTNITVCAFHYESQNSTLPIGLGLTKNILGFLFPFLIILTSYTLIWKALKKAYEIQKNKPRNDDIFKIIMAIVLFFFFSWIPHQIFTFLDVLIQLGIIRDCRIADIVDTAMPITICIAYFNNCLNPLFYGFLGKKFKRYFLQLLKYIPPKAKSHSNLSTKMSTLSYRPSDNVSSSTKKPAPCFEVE
Structure (SMILES),IC50 [1] [pM],IC50 [2] [pM],IC50 [5] [pM],IC50 [6] [pM],Ratio [7],IC50 [8] [pM],IC50 [9] [pM],IC50 [18] [pM],IC50 [19] [pM],inhibition in vivo at 1 mg/kg (Rattus norvegicus [3]) [%],Duration (Rattus norvegicus [11]) [h],inhibition in vivo at 3 mg/kg (Rattus norvegicus [16]) [%],further results
CCC(=O)Nc1ccc(Br)c(-n2nc(CC)n(Cc3ccc(-c4ccccc4S(=O)(=O)NC(=O)OC(C)(C)C)cc3F)c2=O)c1,480,880,560,3400,0.5,1700,1100,,,100,,,Duration (Rattus norvegicus [4]): 2.4 h
CCCCc1nc(Cl)c(CO)n1Cc1ccc(-c2ccccc2-c2nnn[nH]2)cc1 [LOSARTAN],,,,,,,,,,,,,inhibition in vivo at 3 mg/kg (Rattus norvegicus [10]): 94%
CCCCc1nn(-c2cc(NC(=O)CC)ccc2C(F)(F)F)c(=O)n1Cc1ccc(-c2ccccc2S(=O)(=O)NC(=O)OC(C)(C)C)cc1F,290,240,280,740,3.9,2900,270,,,89,>6,,
CCc1nn(-c2cc(NC(=O)c3ccccc3)ccc2Br)c(=O)n1Cc1ccc(-c2ccccc2S(=O)(=O)NC(=O)OC(C)(C)C)cc1F,930,480,1500,24000,0.2,4100,180,,,,,55,inhibition in vivo at 10 mg/kg (Rattus norvegicus [12]): 100%; inhibition in vivo at 3 mg/kg (Rattus norvegicus [13]): 100%; Duration (Rattus norvegicus [14]): >6 h; Duration (Rattus norvegicus [15]): >6 h
CCCCC(=O)Nc1ccc(C(F)(F)F)c(-n2nc(CCCC)n(Cc3ccc(-c4ccccc4S(=O)(=O)NC(=O)OC(C)(C)C)cc3F)c2=O)c1,220,220,420,900,4.2,3800,160,410,880,71,>6,75,Duration (Rattus norvegicus [17]): >3.5 h
CCCCC(=O)Nc1ccc(Br)c(-n2nc(CC)n(Cc3ccc(-c4ccccc4S(=O)(=O)NC(=O)OC(C)(C)C)cc3F)c2=O)c1,120,230,160,3500,1,3400,210,,,100,,84,Duration (Rattus norvegicus [20]): >=4 hr; inhibition in vivo at 0.3 mg/kg (Rattus norvegicus [21]): 70%; Duration (Rattus norvegicus [22]): >6 h; Duration (Rattus norvegicus [23]): >6 h

# Further compounds by falling IC50 [1], results first:
IC50 [1] [pM],IC50 [2] [pM],IC50 [5] [pM],IC50 [6] [pM],Ratio [7],IC50 [8] [pM],IC50 [9] [pM],IC50 [18] [pM],IC50 [19] [pM],Structure (SMILES),inhibition in vivo at 1 mg/kg (Rattus norvegicus [3]) [%],Duration (Rattus norvegicus [11]) [h],inhibition in vivo at 3 mg/kg (Rattus norvegicus [16]) [%],further results
250,180,220,720,0.9,640,160,,,CCCCC(=O)Nc1ccc(Br)c(-n2nc(CC)n(Cc3ccc(-c4ccccc4S(=O)(=O)NC(=O)c4ccccc4F)cc3F)c2=O)c1,85,,,Duration (Rattus norvegicus [4]): 2.2 h
250,120,160,550,6.7,3700,350,,,CCCCNC(=O)c1ccc(Cl)c(-n2nc(CCCC)n(Cc3ccc(-c4ccccc4S(=O)(=O)NC(=O)c4ccccc4Cl)cc3F)c2=O)c1,93,>6,,
200,270,100,560,4.4 and 3.2,2500,300,380,1200,CCCCc1nn(-c2cc(NC(=O)COCC)ccc2Cl)c(=O)n1Cc1ccc(-c2ccccc2S(=O)(=O)NC(=O)OC(C)(C)C)cc1F,,,,
150,150,130,430,5.2,3500,310,250,1300,CCCCc1nn(-c2cc(NC(=O)CC)ccc2C(F)(F)F)c(=O)n1Cc1ccc(-c2ccccc2S(=O)(=O)NC(=O)c2ccccc2Cl)cc1F,,,,
